Values joined by “and” are separate entries in the source; they are usually repeats but may differ in a detail not shown here. Equal entries are not always repeated.
What was measured:
Type in all cases: functional
Details in all cases: route subcutaneous
[1] = tested on: Trypanosoma brucei rhodesiense; assay: Antitrypanosomal activity was evaluated against Trypanosoma rhodesiense infections in mice, at dose 106 mg/kg, administered subcutaneously
Outline: (§1)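 IUR/HA Swiss mice (six weeks old, 30-32 g) infected i.p. with Wellcome CT strain T. rhodesiense. A single subcutaneous dose in peanut oil was given about 2 h after inoculation, with five mice per dose level. Positive control was stilbamidine or 2-hydroxystilbamidine isethionate at 40 mg/kg. Deaths before day 4 were scored toxic, and 30-day survivors cured.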

[2] = tested on: Trypanosoma brucei rhodesiense; assay: Anti-trypanosomal activity against Trypanosoma rhodesiense infections in mice, 26 mg/kg administered subcutaneously
Outline: (§2)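 Six-week-old IUR/HA Swiss mice (30-32 g), 5 per dose, infected ip with 0.5 mL of a 1:50 000 dilution of heparinized heart blood from donor mice infected 3 days before (Wellcome CT strain). Single sc dose in peanut oil about 2 h post-inoculation. Deaths before day 4 counted toxic. ΔMST versus untreated controls; survivors at 30 days counted cured.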

[3] = tested on: Trypanosoma brucei rhodesiense; assay: Antitrypanosomal activity against Trypanosoma rhodesiense infections in mice, 424 mg/kg administered subcutaneously; outline: as §1
[4] = tested on: Trypanosoma brucei rhodesiense; assay: Antitrypanosomal activity against Trypanosoma rhodesiense infections in mice, 106 mg/kg administered subcutaneously; outline: as §2
[5] = tested on: Trypanosoma brucei rhodesiense; assay: Antitrypanosomal activity was evaluated against Trypanosoma rhodesiense infections in mice, at dose 106 mg/kg, administered subcutaneously;Toxic; outline: as §1
[6] = tested on: Trypanosoma brucei rhodesiense; assay: Antitrypanosomal activity was evaluated against Trypanosoma rhodesiense infections in mice, at dose 26 mg/kg, administered subcutaneously;Toxic; outline: as §1
Mus musculus [7] = assay: Antitrypanosomal activity was evaluated against Trypanosoma rhodesiense infections in mice, at dose 26 mg/kg, administered subcutaneously;Cures; outline: as §1
[8] = tested on: Trypanosoma brucei rhodesiense; assay: Antitrypanosomal activity against Trypanosoma rhodesiense infections in mice, 3.3 mg/kg administered subcutaneously; outline: as §2
[9] = tested on: Trypanosoma brucei rhodesiense; assay: Antitrypanosomal activity was evaluated against Trypanosoma rhodesiense infections in mice, at dose 1.6 mg/kg, administered subcutaneously; outline: as §2
[10] = tested on: Trypanosoma brucei rhodesiense; assay: (§3) Antitrypanosomal activity was evaluated against Trypanosoma rhodesiense infections in mice, at dose 212 mg/kg, administered subcutaneously; outline: as §2
Mus musculus [11] = assay: Antitrypanosomal activity was evaluated against Trypanosoma rhodesiense infections in mice, at dose 13 mg/kg, administered subcutaneously;Cures; outline: as §1
[12] = tested on: Trypanosoma brucei rhodesiense; assay: (§4) Antitrypanosomal activity was evaluated against Trypanosoma rhodesiense infections in mice, at dose 53 mg/kg, administered subcutaneously; outline: as §2
Mus musculus [13] = assay: Antitrypanosomal activity was evaluated against Trypanosoma rhodesiense infections in mice, at dose 53 mg/kg, administered subcutaneously;Cures; outline: as §1
Mus musculus [14] = assay: Antitrypanosomal activity was evaluated against Trypanosoma rhodesiense infections in mice, at dose 6.6 mg/kg, administered subcutaneously;Cures; outline: as §1
[15] = tested on: Trypanosoma brucei rhodesiense; assay: Antitrypanosomal activity against Trypanosoma rhodesiense infections in mice, 6.6 mg/kg administered subcutaneously; outline: as §2
Mus musculus [16] = assay: Antitrypanosomal activity was evaluated against Trypanosoma rhodesiense infections in mice, at dose 106 mg/kg, administered subcutaneously;Cures; outline: as §1
Mus musculus [17] = assay: Antitrypanosomal activity was evaluated against Trypanosoma rhodesiense infections in mice, at dose 212 mg/kg, administered subcutaneously;Cures; outline: as §1
[18] = tested on: Trypanosoma brucei rhodesiense; assay: Antitrypanosomal activity was evaluated against Trypanosoma rhodesiense infections in mice, at dose 424 mg/kg, administered subcutaneously; outline: as §2
Mus musculus [19] = assay: as §4; outline: as §1
[20] = tested on: Trypanosoma brucei rhodesiense; assay: Antitrypanosomal activity was evaluated against Trypanosoma rhodesiense infections in mice, at dose 424 mg/kg, administered subcutaneously;Toxic; outline: as §1
Mus musculus [21] = assay: Antitrypanosomal activity was evaluated against Trypanosoma rhodesiense infections in mice, at dose 424 mg/kg, administered subcutaneously;Cures; outline: as §1
Mus musculus [22] = assay: Antitrypanosomal activity was evaluated against Trypanosoma rhodesiense infections in mice, at dose 212 mg/kg, administered subcutaneously;Toxic; outline: as §1
Mus musculus [23] = assay: Antitrypanosomal activity was evaluated against Trypanosoma rhodesiense infections in mice, at dose 13 mg/kg, administered subcutaneously; outline: as §1
[24] = tested on: Trypanosoma brucei rhodesiense; assay: Antitrypanosomal activity was evaluated against Trypanosoma rhodesiense infections in mice, at dose 26 mg/kg, administered subcutaneously; outline: as §1
Mus musculus [25] = assay: Antitrypanosomal activity was evaluated against Trypanosoma rhodesiense infections in mice, at dose 13 mg/kg, administered subcutaneously;Toxic; outline: as §1
Mus musculus [26] = assay: as §3; outline: as §1
Mus musculus [27] = assay: Antitrypanosomal activity was evaluated against Trypanosoma rhodesiense infections in mice, at dose 6.6 mg/kg, administered subcutaneously; outline: as §1

SMILES | Toxic [1] | Delta MST [2] | Toxic [3] | Delta MST [4] | Delta MST [8] | Delta MST [15] | Delta MST [18] | other results
Cl.Cl.NC1=NC(C2CCC3(CC2)N=C(N)N=C(N)N3c2ccc(Cl)cc2)N(c2ccc(Cl)cc2)C(N)=N1 (centres undefined) | 4 | 1 days | 5 | – | – | – | – | –
Cc1ccc(NC(=O)Nc2ccc(C)c(N3C(N)=NC(N)=NC3(C)C)c2)cc1N1C(N)=NC(N)=NC1(C)C.Cl.Cl | – | 0 days | 5 | 0 days | – | – | – | Toxic [5]: 2; Toxic [6]: 2
CC1(C)N=C(N)N=C(N)N1c1ccc(Cc2ccc(N3C(N)=NC(N)=NC3(C)C)cc2[N+](=O)[O-])c([N+](=O)[O-])c1.Cl.Cl | 5 | 0.6 days | 5 | – | – | – | – | –
COc1cc(-c2ccc(N3C(N)=NC(N)=NC3(C)C)c(OC)c2)ccc1N1C(N)=NC(N)=NC1(C)C.Cl.Cl | – | 8.9 days | 5 | 11.2 days | 7.2 days | 13.5 days | – | Cures (Mus musculus [7]): 4; Delta MST [9]: 2.2 days; Delta MST [10]: 3.2 days; Cures (Mus musculus [11]): 3; Delta MST [12]: 4.9 days; Cures (Mus musculus [13]): 3; Cures (Mus musculus [14]): 3; Cures (Mus musculus [16]): 2; Cures (Mus musculus [17]): 2
Cc1cc(S(=O)(=O)c2ccc(N3C(N)=NC(N)=NC3(C)C)cc2)ccc1N1C(N)=NC(N)=NC1(C)C.Cl.Cl | 5 | 0.7 days | 5 | – | 0.2 days | 0.4 days | – | Toxic [6]: 4
CC1(C)N=C(N)N=C(N)N1c1ccc(OCCOc2ccc(N3C(N)=NC(N)=NC3(C)C)cc2)cc1.Cl.Cl | 5 | 8.9 days | 5 | – | 1 days | 2.6 days | – | Delta MST [9]: 2.8 days; Toxic [6]: 4
CC1(C)N=C(N)N=C(N)N1c1cc(C(=O)O)cc(N2C(N)=NC(N)=NC2(C)C)c1.Cl.Cl | – | -0.1 days | – | 0.1 days | – | – | -0.1 days | –
CC1(C)N=C(N)NC(Nc2ccc(NC3=NC(C)(C)N=C(N)N3)cc2)=N1.Cl.Cl | 4 | 1.3 days | 5 | 1.9 days | – | – | – | –
CC1(C)N=C(N)N=C(N)N1c1ccc(NC(=O)Nc2ccc(N3C(N)=NC(N)=NC3(C)C)cc2)cc1.Cl.Cl | 5 | – | 5 | – | – | – | – | Cures (Mus musculus [7]): 1; Toxic (Mus musculus [19]): 5; Toxic [6]: 1
CC1(C)N=C(N)N=C(N)N1c1ccc(OCCCCOc2ccc(N3C(N)=NC(N)=NC3(C)C)cc2)cc1.Cl.Cl | – | 0.3 days | 5 | 1 days | 0.2 days | 0 days | – | Delta MST [9]: 0 days; Toxic [5]: 4; Toxic [6]: 1
Cl.Cl.NC1=NC2(CCCCC2)N(c2ccc(CCc3ccc(N4C(N)=NC(N)=NC45CCCCC5)cc3)cc2)C(N)=N1 | – | 1.3 days | – | 12 days | – | – | – | Toxic [20]: 1; Cures (Mus musculus [7]): 2; Cures (Mus musculus [21]): 4; Toxic (Mus musculus [22]): 1; Delta MST [10]: 11 days; Delta MST [12]: 9 days; Cures (Mus musculus [13]): 2; Cures (Mus musculus [16]): 3; Cures (Mus musculus [17]): 3
CC1(C)N=C(N)N=C(N)N1c1cc(Cl)c(N2C(N)=NC(N)=NC2(C)C)c(Cl)c1.Cl.Cl | – | – | – | – | – | – | – | Toxic (Mus musculus [22]): 4; Delta MST [10]: -0.2 days; Delta MST [12]: -0.2 days
CC1(C)N=C(N)N=C(N)N1c1ccc(OCCCCCCCCCCOc2ccc(N3C(N)=NC(N)=NC3(C)C)cc2)cc1.Cl.Cl | – | -0.1 days | – | 0.1 days | – | – | 0.1 days | –
CC1(C)N=C(N)N=C(N)N1c1ccc2oc3ccc(N4C(N)=NC(N)=NC4(C)C)cc3c2c1.Cl.Cl | 5 | -0.2 days | 5 | – | – | -0.2 days | – | Delta MST [9]: 0.2 days
CC1(C)N=C(N)N=C(N)N1c1ccc(N2C(N)=NC(N)=NC2(C)C)cc1.Cl.Cl | – | 0 days | 3 | 0.2 days | -0.1 days | 0.1 days | 1 days | Delta MST [9]: 0.1 days
CC1(C)N=C(N)N=C(N)N1c1ccc(OCCCCCOc2ccc(N3C(N)=NC(N)=NC3(C)C)cc2)cc1.Cl.Cl | 5 | – | 5 | – | 0.2 days | 0.4 days | – | Delta MST [9]: 0 days; Toxic (Mus musculus [23]): 5; Toxic [24]: 5
Cl.Cl.NC1=NC2(CCCCC2)NC(Nc2ccc(CCc3ccc(NC4=NC5(CCCCC5)NC(N)=N4)cc3)cc2)=N1 | – | 0.2 days | – | 0.2 days | – | – | 0.2 days | –
CC(C)(c1ccc(N2C(N)=NC(N)=NC2(C)C)cc1)c1ccc(N2C(N)=NC(N)=NC2(C)C)cc1.Cl.Cl | – | 1.3 days | 5 | 1.8 days | – | 0.9 days | – | Toxic (Mus musculus [25]): 1; Toxic [5]: 2; Toxic [6]: 1
CC1(C)N=C(N)N=C(N)N1c1ccc(C(c2ccccc2)c2ccc(N3C(N)=NC(N)=NC3(C)C)cc2)cc1.Cl.Cl | 2 | – | 5 | 4.3 days | – | – | – | Delta MST [10]: 4.3 days; Delta MST ([12]; 53 mg/kg): 2.3 days and 2.8 days; Toxic (Mus musculus [26]): 2
CC1(C)N=C(N)NC(Nc2ccc(CCc3ccc(NC4=NC(C)(C)N=C(N)N4)cc3)cc2)=N1.Cl | – | 0.2 days | – | 0.8 days | – | – | 0 days | Toxic [20]: 3
CC1(C)N=C(N)N=C(N)N1c1cccc(N2C(N)=NC(N)=NC2(C)C)c1.Cl.Cl | 5 | 0 days | 5 | – | 0 days | 0 days | – | Delta MST [9]: 0 days; Toxic [24]: 1
Cc1ccc(N2C(N)=NC(N)=NC2(C)C)cc1NC(=O)Nc1cc(N2C(N)=NC(N)=NC2(C)C)ccc1C.Cl.Cl | – | -0.1 days | – | -0.1 days | – | – | -0.1 days | Toxic [20]: 3
CC1(C)N=C(N)N=C(N)N1c1ccc2c(c1)S(=O)(=O)c1cc(N3C(N)=NC(N)=NC3(C)C)ccc1C2.Cl.Cl | – | 0 days | 5 | -0.3 days | 0 days | 0.2 days | – | Delta MST [9]: 0 days; Toxic [5]: 4
CC1(C)N=C(N)N=C(N)N1c1ccc(SSc2ccc(N3C(N)=NC(N)=NC3(C)C)cc2)cc1.Cl.Cl | – | 0.1 days | – | 0.1 days | – | – | 0.5 days | –
CC1(C)N=C(N)N=C(N)N1c1ccc(CC(Cc2ccc(N3C(N)=NC(N)=NC3(C)C)cc2)C(=O)O)cc1.Cl.Cl | – | 0 days | – | 0.2 days | – | – | 0 days | Toxic [20]: 2
CC1(C)N=C(N)N=C(N)N1c1cccc2c(N3C(N)=NC(N)=NC3(C)C)cccc12.Cl.Cl | – | 1.1 days | – | -0.3 days | – | – | -0.3 days | Toxic [20]: 3
CC1(C)N=C(N)N=C(N)N1c1ccc(OCCCCCCOc2ccc(N3C(N)=NC(N)=NC3(C)C)cc2)cc1.Cl.Cl | 5 | – | 5 | – | – | – | – | Toxic (Mus musculus [27]): 1; Toxic (Mus musculus [23]): 5; Toxic [24]: 5
CC1(C)N=C(N)N=C(N)N1c1ccc(Sc2ccc(N3C(N)=NC(N)=NC3(C)C)cc2)cc1.Cl.Cl | 5 | 2.7 days | 5 | – | 0.6 days | 0.6 days | – | Toxic [6]: 1
CC1(C)N=C(N)N=C(N)N1c1ccc(OCCCCCCCCCCCCOc2ccc(N3C(N)=NC(N)=NC3(C)C)cc2)cc1.Cl.Cl | – | 0.2 days | – | 0.8 days | – | – | 0.8 days | Delta MST [10]: 0.8 days; Delta MST [12]: 0.4 days

— ChEMBL document CHEMBL1122854, “Novel bis[1,6-dihydro-6,6-dimethyl-1,3,5-triazine-2,4-diamines] as antitrypanosomal agents” (1985)
